Assay results published in ChEMBL document CHEMBL3414529, “Discovery and optimization of novel dual dithiocarbamates as potent anticancer agents” (Eur J Med Chem, 2015).

Experiments:
[1] = Antiproliferative activity against human H460 cells assessed as inhibition of cell growth after 72 hrs by MTT method; assay type: functional, cell-based; settings: NCI-H460, 72 h
Summary of the method: (§1)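 Tumor cells seeded in 100 µL suspension, 24 h preincubation at 37 °C, 5% CO2. Serial dilutions of compound then added for 72 h; DMSO controls at 0.5% final. Surviving cells quantified by MTT, OD read at 492/620 nm. IC50 is the concentration giving 50% growth inhibition, taken from dose-response curves of a triplicate experiment.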

[2] = tested on: HepG2; assay: Antiproliferative activity against human HepG2 cells assessed as inhibition of cell growth after 72 hrs by MTT method; assay type: functional, cell-based; settings: HepG2, 72 h; summary of the method: as §1
[3] = tested on: MCF7; assay: Antiproliferative activity against human MCF7 cells assessed as inhibition of cell growth after 72 hrs by MTT method; assay type: functional, cell-based; settings: MCF7, 72 h; summary of the method: as §1
[4] = tested on: MDA-MB-453; assay: Antiproliferative activity against human MDA-MB-453 cells assessed as inhibition of cell growth after 72 hrs by MTT method; assay type: functional, cell-based; settings: MDA-MB-453, 72 h; summary of the method: as §1
[5] = tested on: SW480; assay: Antiproliferative activity against human SW480 cells assessed as inhibition of cell growth after 72 hrs by MTT method; assay type: functional, cell-based; settings: SW480, 72 h; summary of the method: as §1
[6] = tested on: NCI-H522; assay: Antiproliferative activity against human NCI-H522 cells assessed as inhibition of cell growth after 72 hrs by MTT method; assay type: functional, cell-based; settings: NCI-H522, 72 h; summary of the method: as §1
[7] = Antiproliferative activity against human PC3 cells assessed as inhibition of cell growth after 72 hrs by MTT method; assay type: functional, cell-based; settings: PC-3, 72 h; summary of the method: as §1
[8] = Antiproliferative activity against human H1299 cells assessed as inhibition of cell growth after 72 hrs by MTT method; assay type: functional, cell-based; settings: NCI-H1299, 72 h; summary of the method: as §1
[9] = tested on: A-375; assay: Antiproliferative activity against human A375 cells assessed as inhibition of cell growth after 72 hrs by MTT method; assay type: functional, cell-based; settings: A-375, 72 h; summary of the method: as §1
[10] = Antiproliferative activity against human COLO205 cells assessed as inhibition of cell growth after 72 hrs by MTT method; assay type: functional, cell-based; settings: COLO 205, 72 h; summary of the method: as §1
[11] = Antiproliferative activity against human LO2 cells assessed as inhibition of cell growth after 72 hrs by Alamar Blue method; assay type: cell-based; settings: L02, 72 h
Summary of the method: (§2)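 Non-tumor cells seeded at 3.5 × 10³ cells/mL, 100 µL each, preincubated 24 h at 37 °C, 5% CO2. Serial dilutions then added for 72 h; DMSO controls at 0.5% final. Surviving cells measured by Alamar Blue, OD read at 492/620 nm. IC50 from a triplicate experiment.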

[12] = tested on: HEK293; assay: Antiproliferative activity against human HEK293 cells assessed as inhibition of cell growth after 72 hrs by Alamar Blue method; assay type: cell-based; settings: HEK293, 72 h; summary of the method: as §2

Structure (SMILES)	IC50 [1] [µM]	also measured
CN(C)C(=S)SCC(CSC(=S)N(C)C)C(=O)c1cnc2ccccn12	13	–
CCN(CC)C(=S)SCC(CSC(=S)N(CC)CC)C(=O)c1cnc2ccccc2c1	5.16	–
CN(C)C(=S)SCC(CSC(=S)N(C)C)C(=O)c1ccc(F)cc1	1.21	–
CN(C)C(=S)SCC(CSC(=S)N(C)C)C(=O)c1cnc2ccccc2c1	0.476	IC50 [2]: 0.054 µM; IC50 [3]: 0.023 µM; IC50 [4]: 0.162 µM; IC50 [5]: 6.35 µM; IC50 [6]: 0.139 µM; IC50 [7]: 0.431 µM; IC50 [8]: 0.622 µM; IC50 [9]: 0.439 µM; IC50 [10]: 0.325 µM; IC50 [11]: 13.1 µM; IC50 [12]: 10.8 µM
O=C(c1cnc2ccccc2c1)C(CSC(=S)N1CCCCC1)CSC(=S)N1CCCCC1	4.65	–
CN(C)C(=S)SCC(CSC(=S)N(C)C)C(=O)c1c(-c2ccccc2)nn2ccccc12	4.09	–
CN(C)C(=S)SCC(CSC(=S)N(C)C)C(=O)c1ccc[nH]1	97.3	–
CN(Cc1cccnc1)C(=S)SCC(CSC(=S)N(C)Cc1cccnc1)C(=O)c1cnc2ccccc2c1	1	–
CN(C)C(=S)SCC(CSC(=S)N(C)C)C(=O)c1nccs1	0.84	–
CN(C)C(=S)SCC(CSC(=S)N(C)C)C(=O)c1ccc(OCc2ccccc2)cc1	9.77	–
CN(C)C(=S)SCC(CSC(=S)N(C)C)C(=O)c1ccccc1F	0.92	–
CN(C)C(=S)SCC(CSC(=S)N(C)C)C(=O)c1ccc2c(c1)ncn2-c1ccccc1	2.2	–
CN(C)C(=S)SCC(CSC(=S)N(C)C)C(=O)c1ccccc1	1.93	–
CN(C)C(=S)SCC(CSC(=S)N(C)C)C(=O)c1csc2ccccc12	0.85	–
CN(C)C(=S)SCC(CSC(=S)N(C)C)C(=O)c1cnn2ccccc12	31.5	–
COc1ccccc1C(=O)C(CSC(=S)N(C)C)CSC(=S)N(C)C	0.81	–
O=C(c1cnc2ccccc2c1)C(CSC(=S)N1CCSCC1)CSC(=S)N1CCSCC1	125	–
CN(C)C(=S)SCC(CSC(=S)N(C)C)C(=O)c1ccc(O)cc1	30	–
CC(=O)C(CSC(=S)N(C)C)CSC(=S)N(C)C	0.89	–
CN(C)C(=S)SCC(CSC(=S)N(C)C)C(=O)c1cccnc1	0.87	–
CN(C)C(=S)SCC(CSC(=S)N(C)C)C(=O)c1c(-c2ccccc2)nn2ncccc12	58.2	–
CN(C)C(=S)SCC(CSC(=S)N(C)C)C(=O)c1cnn2ncccc12	4.55	–
CN(C)C(=S)SCC(CSC(=S)N(C)C)C(=O)c1cc2ccccc2oc1=O	0.66	–
COc1cccc(C(=O)C(CSC(=S)N(C)C)CSC(=S)N(C)C)c1	1.24	–
CN1CCN(C(=S)SCC(CSC(=S)N2CCN(C)CC2)C(=O)c2cnc3ccccc3c2)CC1	2.51	–
Cc1nc2ccccn2c1C(=O)C(CSC(=S)N(C)C)CSC(=S)N(C)C	151	–
O=C(c1cnc2ccccc2c1)C(CSC(=S)N1CCOCC1)CSC(=S)N1CCOCC1	0.58	–
O=C(c1cnc2ccccc2c1)C(CSC(=S)N1CCCC1)CSC(=S)N1CCCC1	0.79	–
